# Assay outcomes from PubChem BioAssay.
# This is one part of a sample in which hits are shown more often than they occur.
# VLA-4 inh: inhibition in a human VLA-4 binding assay. inhibition, % (about 7 µM as worked out from the volumes in the protocol). 330,000 compounds, 0.2% hits. VLA-4 expressing cells, ligand binding flow cytometry. AID 2557. P13612; in the data active = inhibition above about 50%
# CHOP UPR activ: apoptotic UPR (CHOP) activation | AID 449763 | activation, % at 10 µM | 330,000 compounds, 0.34% hits | CHO-CHOP luciferase reporter, luminescence; percent of tunicamycin response over DMSO baseline;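 active = at 10 µM dose, activation of 40% or more, normalized to positive control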;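 note: 100% = tunicamycin at 10 µg/mL and 0% = DMSO alone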
#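 System: CHO-CHOP luciferase reporter cell line | Buffer or medium: F12 medium containing 10% fetal bovine serum | Doses: One dose, 10 µM in 0.5% DMSO | Times: 6 h compound exposure at 37 °C after overnight seeding | Signal: Luciferase luminescence | Read-out: % activation vs tunicamycin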
# B2AR ag: human beta-2 adrenergic receptor agonism by FAP; 340,000 compounds, 0.43% hits; P07550; response, % (concentration not given with the values); Am2.2-beta2AR cells, FAP receptor internalization, flow cytometry;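 active = response above a set limit, near 3 SD of response in nonfluorescent compounds, cut at about 42% in these data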
# XBP1 UPR activ: adaptive UPR (XBP1) activation; activation, % at 20 µM; AID 463104; 330,000 compounds, 0.33% hits; CHO-XBP1 luciferase reporter, IRE1-XBP1 UPR activation, luminescence; percent of tunicamycin response, DMSO as zero;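 active = versus positive control, 20 µM dose yields 30% or more activation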;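 note: 100% = tunicamycin at 10 µg/mL and 0% = DMSO only wells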
#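 Test system: CHO-XBP1 luciferase reporter cells | Buffer or medium: Serum-containing F12 medium, 10% FBS | Schedule: 6 h compound exposure at 37 °C, 5% CO2 | Detection: Steady-Glo luciferase glow luminescence, 10 min after reagent addition | Read-out basis: Activation, % of tunicamycin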
# CHOP inhibitor: blocks CHOP induction under ER stress; CHO-K1 CHOP-promoter luciferase, tunicamycin-induced, 15-18 h; inhibition, % at 10 µM; 220,000 compounds, 3.8% hits; AID 2732;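 active = compounds that reduced the stress-induced luciferase reporter signal by more than about 70% of percent inhibition, limit read from the data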;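 note: 0% = tunicamycin plus vehicle and 100% = wells without tunicamycin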
# B2AR ag CP1: agonists of human beta-2 adrenergic receptor | shares compounds with B2AR ag | Am2.2-beta2AR cells, FAP surface receptor, flow cytometry; stronger effect = lower value | percent response (surface receptor), % at 10 µM | 1,100 compounds, 25% hits | AID 540358;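 active = surface receptor percent response at or below 58%, roughly 3 SD from nonfluorescent compounds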
# FAP fluor counter: counter-screen for beta-2AR agonists: fluorescence in Am2.2 cells | shares compounds with B2AR ag | FAP fluorogen flow cytometry, fluorescence counterscreen; stronger effect = lower value | calls only at 10 µM | 1,100 tested, under 10 active;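 active = percent response below a set limit in fluorescence channel 1 and below 50% in channel 8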
# Starred values were filed as active, the others as inactive; i = inactive; x = not tested or not shown.
SMILES,VLA-4 inh,CHOP UPR activ,B2AR ag,XBP1 UPR activ,CHOP inhibitor,B2AR ag CP1,FAP fluor counter
O=C(NCCc1ccccc1)c1ccc2nc(-c3ccco3)c(-c3ccco3)nc2c1,2,-2,13,1,-18,x,x
Cc1ccccc1NC(=O)CCC(=O)N/N=C/c1ccc(F)cc1,8,-1,3,-2,7,x,x
CCN(CC)S(=O)(=O)c1cc(NC(=O)C2=COCCO2)ccc1Cl,6,0,115*,3,x,24*,i
CC(=O)c1sc(NC(=O)COc2ccc(Cl)cc2C)nc1C,0,1,0,-1,-28,x,x
O=C(Nc1cccc(Cl)c1)Nc1sccc1-c1nc2ccccc2s1,-5,1,66*,0,-7,116,i
NCCOc1ccc(C2CCCCC2)cc1,15,0,24,6,7,x,x
Cc1noc(NS(=O)(=O)c2ccc(NC(=O)C34CC5CC(C3)CC(n3cnc(Cl)n3)(C5)C4)cc2)c1C,20,-1,74*,-3,5,84,i
COc1cccc(CNC(=O)C(C)n2ccc3cc(S(=O)(=O)N4CCCCCC4)ccc32)c1 (stereo not drawn),-7,2,47*,-7,x,112,i
CC1CCCN(C(=O)c2ccc(NC(=O)CC3SC(N4CCCC4)=NC3=O)cc2)C1 (stereo not drawn),15,-1,-2,-3,x,x,x
Nc1nc(NCc2ccco2)nc(Nc2ccccc2)c1[N+](=O)[O-],-31,-2,-3,2,20,x,x
CCOc1ccc(C(=O)CCC(=O)Nc2cccc(S(=O)(=O)N3CCCCC3)c2)cc1,-21,1,-2,0,x,x,x
O=C1CN(C(=O)COC(=O)c2cc(S(=O)(=O)N3CCOCC3)ccc2Cl)c2ccccc2N1,3,2,42*,-2,-9,87,i
CCOC(=O)C1=NN(c2ccc(Cl)cc2)C(=O)C1,6,5,1,2,-3,x,x
CN(C)c1ccc(/C=C2/SC(=O)N(CCN=C3NS(=O)(=O)c4ccccc43)C2=O)cc1,-12,15,-7,18,35,x,x
Cc1ccc(CN(C)c2nc(-c3cccnc3)nc3ccccc23)o1,5,2,45*,0,x,104,i
COC(=O)Cn1c(=NC(=O)c2cc(-c3cccs3)nc3ccccc23)sc2cc(S(N)(=O)=O)ccc21,-16,5,6,-2,35,x,x
O=S(=O)(/N=C(/Nc1ccccn1)c1ccccc1)c1ccc(F)cc1,9,0,-5,0,x,x,x
O=C(NC1(Cc2ccc(O)cc2)CCCCC1)c1ccccc1,4,1,43*,-2,x,41*,i
Cn1c(SCC(=O)N/N=C/C=C/c2ccco2)nc2ccccc21,-15,0,-12,0,4,98,i
CCCCc1ccc(NC(=S)Nc2cccnc2)cc1,14,7,-88,-1,38,x,x
COc1ccc(C(=O)Nc2ccc3[nH]ncc3c2)cc1OC,7,-1,-3,-2,x,x,x
CCN(CC)S(=O)(=O)c1ccc(N2CCCC2)c(NC(=O)C2=NN(c3ccccc3)C(=O)CC2)c1,8,1,47*,0,x,99,i
COc1ccc(OC)c(C2C(C(C)=O)=C(C)Nc3ncnn32)c1 (stereo not drawn),-22,1,-1,-4,x,x,x
Cc1ccc(S(=O)(=O)O/N=C2/CCCc3occc32)cc1,7,0,6,-1,11,x,x
CCOC(=O)c1c(C)[nH]c(C)c1C(=O)COC(=O)c1cccc(S(=O)(=O)N(CC)CC)c1,-8,-2,44*,-3,16,118,i
SMILES,VLA-4 inh,CHOP UPR activ,B2AR ag,XBP1 UPR activ,CHOP inhibitor,B2AR ag CP1,FAP fluor counter
CC(C)(C)C1CCc2c(sc(NC(=O)CSc3ncn[nH]3)c2C#N)C1 (stereo not drawn),6,0,-10,-2,63,x,x
O=C1CC(C(=O)Nc2ccc(C(=O)N3CCOCC3)cc2)C2(CCCCC2)O1 (stereo not drawn),13,0,52*,-1,12,136,i
CCOC(=O)N1CCN(C(=O)CN(C)S(=O)(=O)c2ccc(Cl)cc2)CC1,6,1,82*,-6,x,15*,i
Cc1cc(Cl)c2oc(C(=O)N3CCN(c4ccncc4)CC3)c(C)c2c1,16,1,65*,-1,x,65,i
COc1ccc(CC(=O)Nc2cccc(-c3nnc(-c4ccc(C)cc4)o3)c2)cc1OC,-2,-5,50*,-3,76*,107,i
CCOC(=O)C1(C)C=C(Nc2ccc(O)cc2)C(=O)N1c1ccc(O)cc1 (stereo not drawn),8,-2,52*,-2,24,28*,i
Cc1ccc2nc(Cl)c(C3CC(c4cccs4)=NN3S(C)(=O)=O)cc2c1 (stereo not drawn),13,3,-3,2,-3,x,x
COc1ccc(N(C(=O)c2ccco2)S(=O)(=O)c2cccs2)cc1,17,-2,5,12,39,x,x
CCN(CC)c1ccc(NC(=O)c2cc(OC)cc(OC)c2)c(C)c1,27,0,55*,6,x,78,i
ONC(=NCc1ccccc1)c1ccccc1,x,x,-1,x,x,x,x
O=C(CCn1c(=O)[nH]c2ccsc2c1=O)N1CCc2ccccc2C1,21,-1,-28,-3,-12,150,i
CCOc1ccccc1NC(=O)CSc1nc2ccccc2c(=O)n1CC1CCCO1 (stereo not drawn),5,-2,-7,0,x,x,x
CC1(c2ccc(OC(F)F)cc2)NC(=O)N(CC(=O)Nc2ccccc2)C1=O (stereo not drawn),-5,4,0,10,x,x,x
CCOc1cc(-c2c(C)c(CC)nc(N)c2C#N)ccc1O,6,-4,69*,-1,-2,103,i
Cc1cc(C)c2c(N)c(-c3nnc(SCc4ccc(Cl)cc4)n3C)sc2n1,0,1,111*,-2,12,21*,i
COc1ccc(/C=N/n2cnc3c([nH]c4ccc(F)cc43)c2=O)cc1CSc1ccccn1,3,13,58*,17,80*,79,i
OCCN1CCN(CC(O)COc2ccc(C34CC5CC(CC(C5)C3)C4)cc2)CC1 (stereo not drawn),29,7,61*,28,15,109,i
CCn1c(SC(C)C(=O)Nc2ccc3c(c2)OCCO3)nnc1C1CC1 (stereo not drawn),2,-1,-1,-2,x,x,x
Cc1nn(Cc2ccccc2)c(N)c1-c1ccccc1,12,3,50*,-3,4,101,i
